High-throughput results as filed in PubChem BioAssay.
Hits are enriched below; roughly 27% of the tested compounds scored in any of these assays.
CYP2C9 act: increases human cytochrome P450 2C9 activity; P11712; recombinant CYP2C9, luciferin-H conversion, luminescence; hits give high values; factor 1 = untreated enzyme, 0 = blocked; activation factor at 5 µM; 96,000 compounds, 1.4% hits; AID 1024;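 active means activation factor of 2 or more for CYP2C9 at a 5 µM dose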;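 further: 0 = sulfaphenazole-blocked wells and 1 = vehicle-only wells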
HIV Rev-RRE inh: HIV Rev-RRE protein-RNA interaction inhibition; P05866; Rev peptide-RRE RNA binding, FRET; inhibition, % at 8 µM; 97,000 compounds, 0.79% hits; AID 704;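 active means inhibition above the screen-wide mean plus 3 SD, cut at about 35% in these data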;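 further: 0% = median DMSO wells and 100% = median Neomycin B control wells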
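System: Cy5-labelled duplex RRE RNA binding fluorescein-labelled HIV Rev peptide; Signal: fluorescein-to-Cy5 FRET, 480 nm excitation; Also added: labelled Rev peptide; Compound: one concentration, 8 µM nominal; Buffer or medium: HEPES pH 7.5 salt buffer with EDTA; Read-out: % inhibition of FRET ratio versus controls; Schedule: 5 min preincubation and 15 min binding, 25 °C.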
CYP2C9 inh: human CYP2C9 inhibition; P11712; CYP2C9 Supersomes, luciferin-H conversion, luminescence; inhibition, % at 5 µM; 96,000 compounds, 20% hits; AID 777;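 active means blocking of liver enzyme CYP2C9 beyond about 50% at 5 µM, limit read from the data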
CYP2C19 inh: inhibitors of human CYP2C19. inhibition, % at 5 µM. CYP2C19 Supersomes, luciferin-H EGE luminescence, 30 min. 96,000 compounds, 21% hits;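 active means CYP2C19 inhibition above a set limit at 5 µM in the primary screen, cut at about 50% in these data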;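 further: plate controls were negative control wells for no effect and 2.5 mM tranylcypromine positive control for full effect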
Cav3 T inh: human Cav3.2 channel inhibition, primary screen; O95180; Cav3.2-expressing cells, Fluo-4 calcium fluorescence FDSS; hits give low values; B-score at 10 µM; 100,000 compounds, 4% hits;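 active means single-dose well whose peak fluorescence ratio is a statistical outlier from its plate by either plate-standardised score or position-corrected B-score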
Target sequence (O95180 whole entry, looked up): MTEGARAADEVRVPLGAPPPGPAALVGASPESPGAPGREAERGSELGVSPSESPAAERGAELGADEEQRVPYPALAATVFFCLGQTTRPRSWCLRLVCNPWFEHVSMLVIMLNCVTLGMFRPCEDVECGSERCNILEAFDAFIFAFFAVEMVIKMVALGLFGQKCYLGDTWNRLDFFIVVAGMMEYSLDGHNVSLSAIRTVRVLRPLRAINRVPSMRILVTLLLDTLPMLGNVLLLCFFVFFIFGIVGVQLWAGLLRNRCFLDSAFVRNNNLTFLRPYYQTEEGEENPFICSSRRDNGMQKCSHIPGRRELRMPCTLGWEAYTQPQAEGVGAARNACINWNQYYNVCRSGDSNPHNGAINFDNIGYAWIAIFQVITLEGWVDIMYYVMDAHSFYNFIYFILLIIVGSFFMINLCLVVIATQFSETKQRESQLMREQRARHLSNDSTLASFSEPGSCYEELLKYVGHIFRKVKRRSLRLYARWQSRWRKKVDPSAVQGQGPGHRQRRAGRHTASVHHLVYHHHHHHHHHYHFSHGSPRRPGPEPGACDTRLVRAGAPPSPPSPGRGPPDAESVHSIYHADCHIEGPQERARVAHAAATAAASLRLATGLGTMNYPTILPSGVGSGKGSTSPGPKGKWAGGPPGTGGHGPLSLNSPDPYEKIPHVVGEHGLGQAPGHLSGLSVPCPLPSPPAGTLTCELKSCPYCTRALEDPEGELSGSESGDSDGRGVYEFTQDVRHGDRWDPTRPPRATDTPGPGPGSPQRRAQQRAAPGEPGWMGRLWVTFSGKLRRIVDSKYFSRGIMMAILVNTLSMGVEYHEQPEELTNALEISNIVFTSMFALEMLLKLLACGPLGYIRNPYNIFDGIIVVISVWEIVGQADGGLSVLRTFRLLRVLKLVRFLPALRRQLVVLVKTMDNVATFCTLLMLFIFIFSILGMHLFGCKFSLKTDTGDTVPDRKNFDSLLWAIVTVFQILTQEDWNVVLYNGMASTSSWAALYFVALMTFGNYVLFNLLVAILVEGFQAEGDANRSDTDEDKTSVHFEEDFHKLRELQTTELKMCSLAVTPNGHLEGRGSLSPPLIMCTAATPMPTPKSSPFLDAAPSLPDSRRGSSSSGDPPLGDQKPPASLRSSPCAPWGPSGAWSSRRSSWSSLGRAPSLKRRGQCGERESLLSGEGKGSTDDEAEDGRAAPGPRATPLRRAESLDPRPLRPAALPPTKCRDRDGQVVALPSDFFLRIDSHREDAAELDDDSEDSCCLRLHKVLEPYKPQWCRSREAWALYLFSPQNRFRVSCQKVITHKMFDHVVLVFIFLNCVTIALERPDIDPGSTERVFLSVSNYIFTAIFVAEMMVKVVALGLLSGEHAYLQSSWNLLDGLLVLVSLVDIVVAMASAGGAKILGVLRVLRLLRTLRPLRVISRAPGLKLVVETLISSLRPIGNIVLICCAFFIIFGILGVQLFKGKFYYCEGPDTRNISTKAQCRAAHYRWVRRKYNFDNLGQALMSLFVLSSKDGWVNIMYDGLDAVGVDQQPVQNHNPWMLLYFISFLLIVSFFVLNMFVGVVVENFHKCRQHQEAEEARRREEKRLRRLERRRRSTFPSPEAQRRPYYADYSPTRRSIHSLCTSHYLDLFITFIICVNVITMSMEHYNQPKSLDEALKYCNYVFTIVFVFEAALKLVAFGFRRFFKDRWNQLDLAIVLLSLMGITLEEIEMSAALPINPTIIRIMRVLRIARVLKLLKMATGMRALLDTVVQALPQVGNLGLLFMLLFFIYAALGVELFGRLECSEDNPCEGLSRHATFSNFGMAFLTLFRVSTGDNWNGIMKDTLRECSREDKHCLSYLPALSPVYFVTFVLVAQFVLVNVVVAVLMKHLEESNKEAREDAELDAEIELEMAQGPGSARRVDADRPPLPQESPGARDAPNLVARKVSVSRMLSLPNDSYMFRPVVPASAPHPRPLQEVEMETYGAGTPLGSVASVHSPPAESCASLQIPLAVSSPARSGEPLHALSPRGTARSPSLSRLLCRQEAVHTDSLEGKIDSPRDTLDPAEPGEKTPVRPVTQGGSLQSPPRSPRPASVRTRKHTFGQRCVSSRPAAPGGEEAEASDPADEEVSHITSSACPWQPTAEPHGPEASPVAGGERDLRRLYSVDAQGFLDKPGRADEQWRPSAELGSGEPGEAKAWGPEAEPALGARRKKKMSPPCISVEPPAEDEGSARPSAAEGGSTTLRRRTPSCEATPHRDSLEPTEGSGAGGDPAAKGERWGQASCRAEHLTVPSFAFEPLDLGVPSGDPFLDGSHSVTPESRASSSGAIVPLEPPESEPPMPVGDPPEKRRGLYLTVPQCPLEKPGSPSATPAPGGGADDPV
CYP2C19 act: cytochrome P450 2C19 (human) activation | P33261 | recombinant CYP2C19, luciferin-H EGE luminescence; hits give high values; 0 = fully inhibited enzyme, 1 = untreated enzyme | activation factor at 5 µM | 96,000 tested, under 10 active;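 active means activation factor of at least 2 at 5 µM in the primary screen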;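 further: 0 = wells with 2.5 mM tranylcypromine and 1 = vehicle-only wells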
Starred values were filed as active, the others as inactive; . = not tested or not shown.

SMILES	CYP2C9 act	HIV Rev-RRE inh	CYP2C9 inh	CYP2C19 inh	Cav3 T inh	CYP2C19 act
COc1cccc(C(=O)NC(Cc2ccccc2)c2ccc3c(c2)OCCCO3)c1 (stereo not given)	0.2	1	75*	46	-0.89	0.5
CCC(=O)Oc1ccc(C/C(=N\O)c2ccc(O)cc2O)o1	0	7	96*	96*	-2.4	0
S=c1[nH]nc(C2CCCCC2)n1/N=C/c1ccc(Br)s1	0.9	0	6	37	0.87	0.6
Cc1nnc(SCc2ccccc2C#N)n1-c1ccccc1	0.9	3	10	38	0.03	0.6
COCCCNC(=O)c1ccccc1NS(=O)(=O)c1ccc(C)cc1	0.7	-3	32	74*	0.31	0.3
Cc1ccc(C)c(S(=O)(=O)NCc2ccc(C(=O)NCc3ccccn3)cc2)c1	0.1	8	89*	89*	-0.23	0.1
COc1ccc(CSc2nnc(N)s2)cc1F	0.8	7	19	69*	0.39	0.3
CC(C)OC(=O)C(NC(=O)c1ccccc1)=C1CCCCC1	0.7	0	34	14	0.081	0.9
Cn1c(=O)c2c(SCc3ccccn3)nc(-c3ccccc3)nc2n(C)c1=O	.	1	.	.	.	.
COC(=O)[C@H](C)NC(=O)Nc1cccc(C(F)(F)F)c1	.	4	.	.	0.38	.
COC(=O)C(Cc1cnc(Cl)s1)(C(=O)OC)c1ccc([N+](=O)[O-])cc1	0.3	-3	73*	91*	-2.2	0.1
O=C(CN(c1ccc(Cl)c(C(F)(F)F)c1)S(=O)(=O)c1ccccc1)N1CCOCC1	1	3	-1	24	-0.039	0.8
O=c1c2ccccc2nc(SCc2cccc(F)c2)n1Cc1ccco1	0.3	13	69*	2	-3.4	1
CCN1C(=O)CC(C(=O)O)SC1=Nc1ccc(OC)cc1 (stereo not given)	1.1	2	-8	-5	-0.17	1
CN(CC(=O)N1CC=C(c2ccccc2)CC1)S(=O)(=O)c1cnc[nH]1	0	6	99*	95*	0.49	0
O=C(N1CCOCC1)N1CCN(c2ccc(F)cc2)CC1	0.7	7	28	41	-0.19	0.6
CCOc1ccc(S(=O)(=O)N2CCN(c3ccccc3OC)CC2)c2cccnc12	0.4	3	58*	49	0.041	0.5
CCOc1ccccc1N1CCN(C(=O)c2ccncc2)CC1	0.3	4	67*	99*	.	0
Cc1ccc(N2C(=O)CC3(CC4C=CC3C4)C2=O)cc1 (stereo not given)	0.2	3	81*	37	0.85	0.6
CCc1ccccc1NC(=O)c1ccc(CN2CCC(Cc3ccccc3)CC2)cc1	0.7	7	35	56*	-7.8*	0.4
Cc1ccc(S(=O)(=O)N2CCN(C(=O)COc3ccc(-c4nnco4)cc3)CC2)cc1	0.7	9	30	10	-0.35	0.9
CCOC(=O)c1sc2nc(C(C)C)c3c(c2c1N)CC(C)(C)OC3	0.3	12	69*	5	-0.59	0.9
Cc1ccc2c(c1)cc(CN(Cc1cccnc1)C(=O)NCc1ccccc1)c1nnnn12	0.3	6	65*	90*	-0.066	0.1
Cc1ccc(Oc2c(C=O)c3ccccc3n2C)cc1	1	12	-3	68*	-1.2	0.3
CCc1nnc(NC(=O)c2cc3ccccc3oc2=O)s1	1.2	7	-18	-17	0.054	1.2
SMILES	CYP2C9 act	HIV Rev-RRE inh	CYP2C9 inh	CYP2C19 inh	Cav3 T inh	CYP2C19 act
CCOC(=O)c1[nH]cnc1C(=O)Nc1ccncc1	0.5	2	54*	33	0.19	0.7
C=CCN(CC=C)c1nc2ccccc2nc1C(C#N)C(=O)OC(C)C (stereo not given)	.	.	.	.	-0.56	.
CC(C)Oc1ccc(N2CC(C(=O)OCC(=O)NCc3ccccc3)CC2=O)cc1 (stereo not given)	0.9	2	15	-9	0.22	1.1
COc1ccc(OC)c(S(=O)(=O)Nc2ccc3oc4c(c3c2)C(=O)CCC4)c1	0.1	8	94*	57*	0.23	0.4
CSc1ccccc1NC(=O)CCn1c(=O)sc2ccccc21	1	1	4	52*	0.37	0.5
O=S(=O)(NCCC1=CCCCC1)c1cccc(S(=O)(=O)N2CCOCC2)c1	0.2	2	75*	76*	-3	0.2
O=C(NCc1ccccc1)C1CCCN(C(=O)Nc2ccccc2)C1 (stereo not given)	0.6	7	44	67*	0.017	0.3
CN(C)S(=O)(=O)c1cccc(C(=O)OCC(=O)Nc2sccc2C#N)c1	0.8	34	23	0	0.025	1
O=C(CCN1C(=O)c2ccccc2C1=O)Nc1cccc(S(=O)(=O)N2CCCCC2)c1	0.1	5	92*	81*	-1.7	0.2
Cc1cc(C)nc(NC2=NCC(=O)N2c2ccccc2)n1	1	8	0	2	-0.07	1
Cc1[nH]c(=O)[nH]c(=O)c1S(=O)(=O)N1CCCC(C(=O)N2CCC(Cc3ccccc3)CC2)C1 (stereo not given)	1.1	.	-7	53*	-0.078	0.5
O=C(NCCC1=CCCCC1)C(=O)NCc1ccccc1Cl	0.9	5	13	2	-0.13	1
CCOc1ccc(Nc2cc(=O)oc3ccccc23)cc1	1.9	6	-89	11	1	0.9
O=C(C1CC1c1ccccc1)N1CCN(c2cccc(Cl)c2)CC1 (stereo not given)	0.5	5	47	60*	-3.2	0.4
Cc1occc1-c1nnc(SCC(=O)NCC2CCCO2)n1C (stereo not given)	1	5	0	-1	0.015	1
Cc1cccc(Nc2nn3c(=O)c4ccccc4nc3s2)c1	0.7	-13	26	15	0.015	0.8
Cc1ccccc1NC(=O)Cn1nc(C(F)(F)F)cc1C1CC1	1.1	13	-8	72*	-1.4	0.3
CCOc1ccc(-c2nnn(CC(=O)c3ccc4c(c3)OCCO4)n2)cc1OCC	0.7	10	27	25	-0.37	0.7
C=C(C)c1cccc(C(C)(C)NC(=O)N2CCN(CC(N)=O)CC2)c1	1	3	1	-11	.	1.1
O=C1Nc2ncccc2OC1CCO (stereo not given)	1	4	-4	-6	0.43	1.1
O=C(CSCCO)Nc1cccc(C(F)(F)F)c1	1.1	6	-13	-13	-0.38	1.1
COc1ccc2c(c1)c(=O)oc1c(C)c(OCC(=O)N3CCc4ccccc4C3)ccc12	0.4	7	62*	37	-0.57	0.6
CCOc1ncccc1C(=O)N1CCN(Cc2ccc3c(c2)OCO3)CC1	0.5	1	55*	82*	0.78	0.2
